Reference: ChEMBL document CHEMBL1132297, “Novel cryptophycin antitumor agents: synthesis and cytotoxicity of fragment "B" analogues” (J Med Chem, 1999)

Test system: CCRF-CEM
Assay: In vitro cytotoxicity against human leukemia CCRF-CEM tumor cell lines
Type: functional, cell-based
In short: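 Log-phase cells seeded at 4.8×10^4 cells per well in RPMI-1640 with 10% dialyzed FBS and 25 mM HEPES. Compounds were dissolved in DMSO at 0.2 mg/mL, serially diluted 1:3 in DMSO, and added to duplicate wells; DMSO final 0.5%, with DMSO-only control wells. Exposure 72 h at 37 °C, 5% CO2. Suspension cells counted by Coulter counter; IC50 from dose–response curves.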

Row | SMILES | IC50 [nM]
1 | CC(C)C[C@@H]1OC(=O)C(C)(C)CNC(=O)[C@@H](CCc2ccccc2)NC(=O)/C=C/C[C@@H]([C@H](C)[C@@H]2O[C@H]2c2ccccc2)OC1=O | > 1620
2 | CC(C)C[C@@H]1OC(=O)C(C)(C)CNC(=O)[C@@H](Cc2ccc(NC(=O)OCC3c4ccccc4-c4ccccc43)cc2)NC(=O)/C=C/C[C@@H]([C@H](C)C2OC2c2ccccc2)OC1=O (stereo not given in full) | 115
3 | CC(C)C[C@@H]1OC(=O)C(C)(C)CNC(=O)[C@@H](Cc2ccc(N)c(Cl)c2)NC(=O)/C=C/C[C@@H]([C@H](C)[C@H]2O[C@@H]2c2ccccc2)OC1=O | 0.58
4 | CC(C)C[C@@H]1OC(=O)C(C)(C)CNC(=O)[C@@H](COCc2ccccc2)NC(=O)/C=C/C[C@@H]([C@H](C)[C@H]2O[C@@H]2c2ccccc2)OC1=O | 249
5 | CC(C)C[C@@H]1OC(=O)C(C)(C)CNC(=O)[C@@H](c2ccc(O)cc2)NC(=O)/C=C/C[C@@H]([C@H](C)[C@H]2O[C@@H]2c2ccccc2)OC1=O | 274
6 | CC(C)C[C@@H]1OC(=O)C(C)(C)CNC(=O)[C@@H](Cc2ccc(NC(=O)OCC3c4ccccc4-c4ccccc43)c(Cl)c2)NC(=O)/C=C/C[C@@H]([C@H](C)/C=C/c2ccccc2)OC1=O | > 1250
7 | CC(C)C[C@@H]1OC(=O)C(C)(C)CNC(=O)[C@@H](Cc2cccc3ccccc23)NC(=O)/C=C/C[C@@H]([C@H](C)[C@@H]2O[C@H]2c2ccccc2)OC1=O | 327
8 | CC(C)C[C@@H]1OC(=O)C(C)(C)CNC(=O)[C@@H]([C@H](C)O)NC(=O)/C=C/C[C@@H]([C@H](C)/C=C/c2ccccc2)OC1=O | > 1840
9 | CC(C)C[C@@H]1OC(=O)C(C)(C)CNC(=O)[C@@H](Cc2ccc(I)cc2)NC(=O)/C=C/C[C@@H]([C@H](C)/C=C/c2ccccc2)OC1=O | 607
10 | CC(C)C[C@@H]1OC(=O)C(C)(C)CNC(=O)[C@@H](Cc2cccc3ccccc23)NC(=O)/C=C/C[C@@H]([C@H](C)[C@H]2O[C@@H]2c2ccccc2)OC1=O | 35
11 | COc1ccc(C[C@H]2NC(=O)/C=C/C[C@@H]([C@H](C)/C=C/c3ccccc3)OC(=O)[C@H](CC(C)C)OC(=O)C(C)(C)CNC2=O)cc1Cl | 13.8
12 | CC(C)C[C@@H]1OC(=O)C(C)(C)CNC(=O)[C@@H](Cc2ccc(NC(=O)OCC3c4ccccc4-c4ccccc43)c(Cl)c2)NC(=O)/C=C/C[C@@H]([C@H](C)C2OC2c2ccccc2)OC1=O (stereo not given in full) | 15.3
13 | CC(C)C[C@@H]1OC(=O)C(C)(C)CNC(=O)[C@@H](Cc2ccccc2)NC(=O)/C=C/C[C@@H]([C@H](C)/C=C/c2ccccc2)OC1=O | 412
14 | CC(C)C[C@@H]1OC(=O)C(C)(C)CNC(=O)[C@@H](Cc2ccc(N)cc2)NC(=O)/C=C/C[C@@H]([C@H](C)/C=C/c2ccccc2)OC1=O | 1540
15 | CC(C)C[C@@H]1OC(=O)C(C)(C)CNC(=O)[C@@H](Cc2ccc(N)cc2)NC(=O)/C=C/C[C@@H]([C@H](C)[C@H]2O[C@@H]2c2ccccc2)OC1=O | 10.1
16 | CC(C)C[C@@H]1OC(=O)C(C)(C)CNC(=O)[C@@H](Cc2ccc3ccccc3c2)NC(=O)/C=C/C[C@@H]([C@H](C)[C@@H]2O[C@H]2c2ccccc2)OC1=O | 866
17 | CC(C)C[C@@H]1OC(=O)C(C)(C)CNC(=O)[C@@H](COCc2ccccc2)NC(=O)/C=C/C[C@@H]([C@H](C)[C@@H]2O[C@H]2c2ccccc2)OC1=O | 975
18 | CC(C)C[C@@H]1OC(=O)C(C)(C)CNC(=O)[C@@H](Cc2ccc(O)c(O)c2)NC(=O)/C=C/C[C@@H]([C@H](C)/C=C/c2ccccc2)OC1=O | 1300
19 | CC(C)C[C@@H]1OC(=O)C(C)(C)CNC(=O)[C@@H](C(C)C)NC(=O)/C=C/C[C@@H]([C@H](C)/C=C/c2ccccc2)OC1=O | > 1850
20 | CC(C)C[C@@H]1OC(=O)C(C)(C)CNC(=O)[C@@H](CCc2ccccc2)NC(=O)/C=C/C[C@@H]([C@H](C)/C=C/c2ccccc2)OC1=O | 1660
21 | CC(C)C[C@@H]1OC(=O)C(C)(C)CNC(=O)[C@@H](COCc2ccccc2)NC(=O)/C=C/C[C@@H]([C@H](C)/C=C/c2ccccc2)OC1=O | 856
22 | CC(C)C[C@@H]1OC(=O)C(C)(C)CNC(=O)[C@@H](Cc2ccc(N(C)C)c(Cl)c2)NC(=O)/C=C/C[C@@H]([C@H](C)[C@H]2O[C@@H]2c2ccccc2)OC1=O | 0.054
23 | CC(C)C[C@@H]1OC(=O)C(C)(C)CNC(=O)[C@@H](Cc2ccc(N)c(Cl)c2)NC(=O)/C=C/C[C@@H]([C@H](C)/C=C/c2ccccc2)OC1=O | 500

Row | SMILES | IC50 [nM]
24 | CC(C)C[C@@H]1OC(=O)C(C)(C)CNC(=O)[C@@H](c2ccc(O)cc2)NC(=O)/C=C/C[C@@H]([C@H](C)/C=C/c2ccccc2)OC1=O | > 1690
25 | CC(C)C[C@@H]1OC(=O)C(C)(C)CNC(=O)CNC(=O)/C=C/C[C@@H]([C@H](C)[C@H]2O[C@@H]2c2ccccc2)OC1=O | > 1940
26 | CC(C)C[C@@H]1OC(=O)C(C)(C)CNC(=O)[C@@H](C(C)C)NC(=O)/C=C/C[C@@H]([C@H](C)[C@H]2O[C@@H]2c2ccccc2)OC1=O | > 1800
27 | CC(C)C[C@@H]1OC(=O)C(C)(C)CNC(=O)[C@@H](Cc2ccc(NC(=O)OCC3c4ccccc4-c4ccccc43)cc2)NC(=O)/C=C/C[C@@H]([C@H](C)/C=C/c2ccccc2)OC1=O | > 1200
28 | CC(C)C[C@@H]1OC(=O)C(C)(C)CNC(=O)[C@@H](Cc2ccc3ccccc3c2)NC(=O)/C=C/C[C@@H]([C@H](C)/C=C/c2ccccc2)OC1=O | > 1570
29 | CC(C)C[C@@H]1OC(=O)C(C)(C)CNC(=O)[C@H]2CCCN2C(=O)/C=C/C[C@@H]([C@H](C)/C=C/c2ccccc2)OC1=O | > 1860
30 | CC(C)C[C@@H]1OC(=O)C(C)(C)CNC(=O)[C@@H](Cc2ccc(O)c(Cl)c2)NC(=O)/C=C/C[C@@H]([C@H](C)/C=C/c2ccccc2)OC1=O | 269
31 | CC(C)C[C@@H]1OC(=O)C(C)(C)CNC(=O)[C@@H](Cc2cccc3ccccc23)NC(=O)/C=C/C[C@@H]([C@H](C)/C=C/c2ccccc2)OC1=O | > 1570
32 | CC(C)C[C@@H]1OC(=O)C(C)(C)CNC(=O)[C@H]2CCCN2C(=O)/C=C/C[C@@H]([C@H](C)[C@H]2O[C@@H]2c2ccccc2)OC1=O | 1350
33 | CC(C)C[C@@H]1OC(=O)C(C)(C)CNC(=O)CNC(=O)/C=C/C[C@@H]([C@H](C)/C=C/c2ccccc2)OC1=O | > 2000
34 | CC(C)C[C@@H]1OC(=O)C(C)(C)CNC(=O)[C@@H](CCc2ccccc2)NC(=O)/C=C/C[C@@H]([C@H](C)[C@H]2O[C@@H]2c2ccccc2)OC1=O | 598
35 | CC(C)C[C@@H]1OC(=O)C(C)(C)CNC(=O)[C@@H](CC2CCCCC2)NC(=O)/C=C/C[C@@H]([C@H](C)/C=C/c2ccccc2)OC1=O | > 1680
36 | CC(C)C[C@@H]1OC(=O)C(C)(C)CNC(=O)[C@@H](Cc2ccc(O)cc2)NC(=O)/C=C/C[C@@H]([C@H](C)/C=C/c2ccccc2)OC1=O | 734
37 | CC(C)C[C@@H]1OC(=O)C(C)(C)CNC(=O)[C@@H](Cc2ccc(O)c(Cl)c2)NC(=O)/C=C/C[C@@H]([C@H](C)[C@H]2O[C@@H]2c2ccccc2)OC1=O | 0.52
38 | CC(C)C[C@@H]1OC(=O)C(C)(C)CNC(=O)[C@@H](Cc2ccc3ccccc3c2)NC(=O)/C=C/C[C@@H]([C@H](C)[C@H]2O[C@@H]2c2ccccc2)OC1=O | 48
39 | COc1ccc(C[C@H]2NC(=O)/C=C/C[C@@H]([C@H](C)C3O[C@@H]3c3ccccc3)OC(=O)[C@H](CC(C)C)OC(=O)C(C)(C)CNC2=O)cc1Cl (stereo not given in full) | 0.022
40 | CC(C)C[C@@H]1OC(=O)C(C)(C)CNC(=O)[C@@H]([C@H](C)O)NC(=O)/C=C/C[C@@H]([C@H](C)[C@H]2O[C@@H]2c2ccccc2)OC1=O | 1060
41 | CC(C)C[C@@H]1OC(=O)C(C)(C)CNC(=O)[C@@H](Cc2ccccc2)NC(=O)/C=C/C[C@@H]([C@H](C)[C@H]2O[C@@H]2c2ccccc2)OC1=O | 0.183
42 | CC(C)C[C@@H]1OC(=O)C(C)(C)CNC(=O)[C@@H](Cc2ccc(O)c(Cl)c2)NC(=O)/C=C/C[C@@H]([C@H](C)[C@@H]2O[C@H]2c2ccccc2)OC1=O | 31
43 | CC(C)C[C@@H]1OC(=O)C(C)(C)CNC(=O)[C@@H](Cc2ccc(O)cc2)NC(=O)/C=C/C[C@@H]([C@H](C)[C@H]2O[C@@H]2c2ccccc2)OC1=O | 4.11
44 | CC(C)C[C@@H]1OC(=O)C(C)(C)CNC(=O)[C@@H](Cc2cccnc2)NC(=O)/C=C/C[C@@H]([C@H](C)/C=C/c2ccccc2)OC1=O | 997
45 | CC(C)C[C@@H]1OC(=O)C(C)(C)CNC(=O)[C@@H](CC2CCCCC2)NC(=O)/C=C/C[C@@H]([C@H](C)[C@H]2O[C@@H]2c2ccccc2)OC1=O | 8.8
